VIM-2 inh = inhibitors of Pseudomonas aeruginosa VIM-2 metallo-beta-lactamase. purified VIM-2, nitrocefin hydrolysis, epi-absorbance fluorescence. inhibition, % at 5.6 µM. 290,000 compounds, 0.89% hits. AID 1527;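 active = inhibition above the mean of all tested compounds plus 3 SD, cutoff set per screening run, cut at about 7.5% in these data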;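 note: red hydrolysis product quenches plate fluorescence so inhibitors raise well fluorescence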
IMP-1 inhibitor = inhibitors of Pseudomonas aeruginosa IMP-1 metallo-beta-lactamase; AID 1556; purified IMP-1, nitrocefin hydrolysis, epi-absorbance fluorescence; inhibition, % at 5.6 µM; 290,000 compounds, 0.45% hits;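 active = inhibition above the mean plus 3 SD of all compounds in the same screening run, cut at about 4.5% in these data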
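Test system: recombinant IMP-1 enzyme, purified / Medium: HEPES buffer pH 7.1 with ZnSO4 and Brij 35 / Doses: single dose, 5.6 µM / Times: 25 °C, 15 min preincubation, 25 min reaction / Detection: Epi-absorbance via hydrolysed-nitrocefin quenching of white-plate fluorescence, 480/530 nm, EDTA stop / Evaluation: percent inhibition from optical density relative to buffer-blank wells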
m5-HT2A agonist = agonists of mouse serotonin 5-HT2A receptor (HTR2A) | P35363 | CHO-K1 mHTR2A beta-arrestin complementation, luminescence; percent of 30 µM serotonin response | activation, % at 7.6 µM | 360,000 compounds, 0.66% hits;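 active = activation above a run cutoff, the mean activation of all tested compounds plus 3 SD, cut at about 14% in these data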
Target sequence (P35363 whole entry, looked up): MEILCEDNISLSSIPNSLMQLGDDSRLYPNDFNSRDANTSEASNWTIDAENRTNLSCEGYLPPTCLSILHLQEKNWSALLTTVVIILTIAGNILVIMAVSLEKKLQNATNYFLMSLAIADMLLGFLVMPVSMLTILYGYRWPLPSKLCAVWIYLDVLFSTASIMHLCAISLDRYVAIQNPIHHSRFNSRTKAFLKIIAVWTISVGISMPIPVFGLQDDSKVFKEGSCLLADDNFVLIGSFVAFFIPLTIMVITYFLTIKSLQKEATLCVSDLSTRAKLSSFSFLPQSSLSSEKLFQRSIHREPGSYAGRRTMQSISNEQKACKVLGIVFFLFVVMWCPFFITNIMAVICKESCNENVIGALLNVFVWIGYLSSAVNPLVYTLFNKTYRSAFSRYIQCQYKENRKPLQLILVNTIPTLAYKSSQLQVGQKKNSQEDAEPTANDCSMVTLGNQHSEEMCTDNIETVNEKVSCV
dFosB act-1 = mouse delta FosB homodimer activation; 340,000 compounds, 0.99% hits; purified delta FosB, TAMRA-CDK5 oligo fluorescence polarization; percent of positive-control signal above neutral wells; activation, % at 25 µM;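 active = mean activation above about 17%, with every replicate also reaching it, limit read from the data, passing the limit was not always enough; inconclusive = only one of the two conditions met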
dFosB act-2 = activators of mouse delta FosB homodimer DNA binding | shares compounds with dFosB act-1 | purified delta FosB, TAMRA-CDK5 oligo fluorescence polarization; normalised: neutral wells 0, positive control 100 | activation, % at 24.9 µM | 2,400 tested, under 10 active;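 active = highest replicate activation at or above 34% and every replicate reaching that threshold; inconclusive = meets only one of the two criteria; inactive = meets neither criterion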;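 note: higher polarization means more probe DNA bound by delta FosB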
Large screens that a line does not name were inactive (follow-up assays come after a bar, where shown). An excerpt weighted towards active compounds, which were near 2.5% of everything screened.

CN(c1ccccc1)S(=O)(=O)c1nnc(NC(=O)COc2ccccc2)s1	dFosB act-1 20 | dFosB act-2 inactive
CC(C)[C@H]1C(=O)Nc2ccccc2N1C(=O)N[C@@H](Cc1ccccc1)C(=O)N[C@@H](C(=O)O)c1ccccc1	none
NC(=O)CC(NC(=O)c1ccccc1)c1ccc(NCCOc2ccccc2)c([N+](=O)[O-])c1 (stereo not drawn)	dFosB act-1 26 (no result: VIM-2 inh, IMP-1 inhibitor) | dFosB act-2 inactive
Cc1cc(C)c(C#N)c(N2CCCC(C(N)=O)C2)n1 (stereo not drawn)	none
COc1ccc(-c2cc(=O)oc3cc(OCC(=O)N4C[C@H]5C[C@@H](C4)c4cccc(=O)n4C5)ccc23)cc1	none
CN(c1ccccc1)S(=O)(=O)c1nnc(NC(=O)COc2ccccc2F)s1	dFosB act-1 33 | dFosB act-2 inactive
CCOC(=O)[C@]12CCCC=C1N(Cc1ccco1)C(=O)[C@H](CC(=O)N1CCCCC1)C2	none (no result: VIM-2 inh, IMP-1 inhibitor, dFosB act-1)
O=C(/C=C/c1ccccc1)Nc1nc(-c2ccncc2)cs1	dFosB act-1 17 | dFosB act-2 inactive
CN(C)S(=O)(=O)c1ccc2oc(SCC(=O)c3c(N)n(C4CC4)c(=O)[nH]c3=O)nc2c1	dFosB act-1 20 (no result: VIM-2 inh, IMP-1 inhibitor) | dFosB act-2 inactive
O=C(CN1CCCCC1)Nc1c2c(nc3ccccc13)N(c1ccccc1)CC2	dFosB act-1 56.0 | dFosB act-2 inactive
COc1ccc(/C=C/C(=O)Nc2c(C)nn(C)c2C)cc1COc1ccc(Cl)cc1Br	dFosB act-1 131 | dFosB act-2 inactive
Cc1ccc2nc(-c3ccc(SCC(=O)Nc4nc(C)cs4)nc3)[nH]c2c1	dFosB act-1 33 | dFosB act-2 inactive
CN(C)CCCNC(=S)N(Cc1cccs1)Cc1cc2cc3c(cc2[nH]c1=O)OCCO3	dFosB act-1 32 | dFosB act-2 inactive
CCN(C(=O)COC(=O)c1nc(Cl)ccc1Cl)C1CCS(=O)(=O)C1 (stereo not drawn)	none (no result: VIM-2 inh, IMP-1 inhibitor)
Cc1ccc(NC(=O)CSC2=C(C#N)C(c3ccc4c(c3)OCO4)CC(=O)N2)cc1C (stereo not drawn)	dFosB act-1 46 | dFosB act-2 inactive
COc1ccc(/C=C2/SC(=O)N(CC(=O)NCCC(C)C)C2=O)cc1OC	dFosB act-1 17.0 | dFosB act-2 inactive
CC(=O)N1CCOc2ccc(S(=O)(=O)N3CCC(C(=O)Nc4ccc(F)cc4)CC3)cc21	none
COc1ccc(/C=N/NC(=O)c2ccc(COc3cccc4cccnc34)cc2)cc1OC	dFosB act-1 19 | dFosB act-2 inactive
COc1cc(/C=C/C(=O)OCC(=O)N2CC(C)OC(C)C2)ccc1OCC#N (stereo not drawn)	none (no result: VIM-2 inh, IMP-1 inhibitor, dFosB act-1)
O=C(Nc1nc(-c2nc3ccccc3s2)cs1)c1ccc(S(=O)(=O)N2CCOCC2)cc1	dFosB act-1 33 | dFosB act-2 inactive
O=C(CC(c1ccccc1)c1cc(Cl)ccc1O)NCCCN1CCOCC1 (stereo not drawn)	none
CCCCCCn1cc(CN2CC(N3CCN(CCN(C)C)CC3)CS2(=O)=O)nn1 (stereo not drawn)	none (no result: VIM-2 inh, IMP-1 inhibitor, dFosB act-1)
CCc1nnc(NC(=O)Nc2ccc(Cl)cc2)s1	none
CN(C(=O)COC(=O)c1ccccc1OCc1ccc(Cl)cc1)c1c(N)n(Cc2ccccc2)c(=O)[nH]c1=O	dFosB act-1 34 (no result: VIM-2 inh, IMP-1 inhibitor) | dFosB act-2 inactive
CCC(C)NC(=O)c1cn(CC)c2ccc(S(=O)(=O)N(C)C)cc2c1=O (stereo not drawn)	none
COc1ccc(C2NC(=O)CCC2[N+](=O)[O-])c(OC)c1OC (stereo not drawn)	none
Cc1ccc(NC(=O)CN2C(=O)N/C(=C/c3ccc4c(c3)OCCO4)C2=O)cc1	dFosB act-1 48 | dFosB act-2 inactive
CCn1c(C)nc2cc(C(=O)N/N=C/c3ccc(O)c(O)c3O)ccc21	none
CCOc1ccc(-c2c(C(=O)N/N=C/c3cccc(Br)c3)nnn2-c2nonc2N)cc1	dFosB act-1 55 | dFosB act-2 inactive
CCOC(=O)c1c(C)[nH]c(C(=O)OCC(=O)Nc2cc(C)c(Cl)cc2OC)c1C	dFosB act-1 45 | dFosB act-2 inactive
CCc1nc2ccc(C(=O)NCCOc3ccc(OC)cc3)cn2c1N(C)Cc1cccs1	none (no result: VIM-2 inh, IMP-1 inhibitor, dFosB act-1)
COc1ccc(/C=C/C(=O)OCC(=O)Nc2c(C)cccc2C)cc1	dFosB act-1 25 | dFosB act-2 inactive
CCc1nc2ccccc2c(C(=O)Nc2ccc(F)cc2)c1C	none
Cc1ccc2c(c1)sc(C)[n+]2CCCS(=O)(=O)[O-]	none
COc1ccccc1NC(=O)Nc1nc(CC(=O)Nc2ccc(F)cc2)cs1	dFosB act-1 27 (no result: VIM-2 inh, IMP-1 inhibitor) | dFosB act-2 inactive
c1ccc(-[n+]2nc(Nc3cccc4ccccc34)sc2-c2c3ccccc3cc3ccccc23)cc1	none (no result: VIM-2 inh, IMP-1 inhibitor)
O=C1c2cccc3cccc(c23)C(=O)N1c1ccc2ncccc2c1	IMP-1 inhibitor 9.3, dFosB act-1 36 | dFosB act-2 inactive
COc1cccc(NC(=O)C(C)N2C(=O)c3ccccc3C2=O)c1 (stereo not drawn)	none
O=C(COC(=O)CNC(=O)c1sc2ccccc2c1Cl)Nc1c(Cl)cc(Cl)cc1Cl	dFosB act-1 40 | dFosB act-2 inactive
CSc1nnc2c3cc(F)ccc3n(Cc3ccccc3)c2n1	none (no result: VIM-2 inh, IMP-1 inhibitor)
S=C1Nc2ccccc2Sc2ccc(Cl)cc21	dFosB act-1 33.6 | dFosB act-2 inactive
O=C(CN(Cc1ccc(Cl)cc1)C(=O)CN1C(=O)COc2ccccc21)NC1CCCC1	dFosB act-1 29 | dFosB act-2 inactive
Cc1ccc(NC(=O)Cn2sc3nc(C)cc(C)c3c2=O)c(Cl)c1	none
C#CCn1c(=NC(=O)c2sc3ccccc3c2Cl)sc2cc(S(N)(=O)=O)ccc21	dFosB act-1 77 | dFosB act-2 inactive
CC(C)C[C@@H](CN1C(N)=NC[C@@H]1C)NC(=O)CC12CC3CC(CC(C3)C1)C2	none (no result: VIM-2 inh, IMP-1 inhibitor)
O=C(Nc1ccc(N2CCOCC2)cc1)C1CC1	none
C#CCOCCOCCOCCNc1nc(N2CCN(C(=O)[C@H](CCCCN)n3cc(CN)nn3)CC2)nc(N2CCN(C(=O)[C@H](CCCCN)n3cc([C@@H](N)[C@H](C)CC)nn3)CC2)n1	dFosB act-1 43 (no result: VIM-2 inh, IMP-1 inhibitor) | dFosB act-2 inactive
Cc1c(C(=O)OCC(=O)N2CC(=O)Nc3ccccc32)oc2ccc(Br)cc12	dFosB act-1 70 | dFosB act-2 inactive
Cc1cc(=O)oc2cc(NC(=O)CCOc3ccccc3)ccc12	dFosB act-1 20.9 | dFosB act-2 inactive
COc1cccc(C(=O)Nc2nnc(SCC(=O)NC3CCCC3)s2)c1	dFosB act-1 22 | dFosB act-2 inactive
O=C(CSCc1ccc(Br)cc1)Nc1ccccc1C(=O)N1CCOCC1	none
NC(=O)c1nn(-c2ccccc2)nc1NC(=O)Cn1nnc(-c2ccccc2)n1	dFosB act-1 22 | dFosB act-2 inactive
CCOc1ccc(OCCNCc2ccc(OC(C)C(=O)N(C)C)c(OCC)c2)cc1 (stereo not drawn)	none
